Read-outs that look alike come from different tables or passages of the source.
Key:
Assay type in all cases: cell-based
H. pylori ATCC 43504 = assay: H. pylori IC50 dose response; settings: for IC50: Helicobacter pylori
H. pylori SS1 = assay: H. pylori IC50 dose response; settings: for IC50: Helicobacter pylori; for fold greater potency than compound 1: H. pylori SS1
Cytotoxicity assay = settings: human, FaDu cells
Summary of the method: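 FaDu cells, maintained per ATCC protocols, were seeded in EMEM with 10% FBS at 3 x 10^5 cells/ml and grown 24 h at 37°C, 5% CO2. Medium was replaced with two-fold serial dilutions of test compound in fresh medium for 72 h, then with FBS-free EMEM plus resazurin (final 0.15 mM) for 3-5 h. Fluorescence read at ex 540/em 590 nm. IC50 fitted from percent inhibition versus growth controls, converted to pIC50, and reported as mean ± S.E.M.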

[1] = system: panel of representative Gram-negative and Gram-positive species, including commensals; assay: MIC against panel of representative Gram-negative and Gram-positive species
[2] = ATCC43504, read-out: H. pylori ATCC 43504 pIC50 (converted)
[3] = SS1, read-out: H. pylori SS1 pIC50 (converted)

Row | SMILES | IC50 (H. pylori ATCC 43504; [2]) [nM] | IC50 (H. pylori SS1; [3]) [nM] | IC50 at 72 h (Cytotoxicity assay) [nM] | also measured
1 | OCCNc1ncnc2sc(-c3ccccc3)cc12 [Compound 9, 2-((6-phenylthieno[2,3-d]pyrimidin-4-yl)amino)ethan-1-ol] | 5010 | 2000 | 100000 | –
2 | Cc1sc2ncnc(N[C@@H](CO)c3ccccc3)c2c1C [Compound 37, (R)-2-((5,6-dimethylthieno[2,3-d]pyrimidin-4-yl)amino)-2-phenylethan-1-ol] | 6310 | 631 | < 20000 | –
3 | OCCCCNc1ncnc2sc(-c3ccccc3)cc12 [Compound 15, 4-((6-phenylthieno[2,3-d]pyrimidin-4-yl)amino)butan-1-ol] | 1580 | 316 | 126000 | –
4 | COc1ccc([C@H](CN)Nc2ncnc3sc(-c4ccccc4)cc23)cc1F [Compound 31, (R)-1-(3-fluoro-4-methoxyphenyl)-N^1-(6-phenylthieno[2,3-d]pyrimidin-4-yl)ethane-1,2-diamine] | 3160 | 1000 | 50100 | fold increase in H. pylori IC50 on substituting hydroxyl for primary amine (H. pylori ATCC 43504; ATCC 43504, relative to 30): > 79 fold; fold increase in H. pylori IC50 on substituting hydroxyl for primary amine (H. pylori SS1; SS1, relative to 30): > 79 fold; MIC [1]: ≥ 16 µg/mL
5 | COc1ccc(CCNc2ncnc3sc(-c4ccccc4)cc23)cc1OC [Compound 19, N-(3,4-dimethoxyphenethyl)-6-phenylthieno[2,3-d]pyrimidin-4-amine] | 158 | 39.8 | 126000 | fold improved potency over compound 2 (H. pylori ATCC 43504; ATCC43504): 11 fold; IC50 (H. pylori ATCC 43504; ATCC43504): 160 nM
6 | OC[C@H](Nc1ncnc2scc(-c3ccccc3)c12)c1ccccc1 [Compound 40, (R)-2-phenyl-2-((5-phenylthieno[2,3-d]pyrimidin-4-yl)amino)ethan-1-ol] | 3980 | 501 | 31600 | –
7 | COc1ccc([C@@H](CO)Nc2ncnc3sc(-c4ccccc4)cc23)cc1 [Compound 27, (S)-2-(4-methoxyphenyl)-2-((6-phenylthieno[2,3-d]pyrimidin-4-yl)amino)ethan-1-ol] | 50.1 | 100 | 50100 | IC50 (H. pylori ATCC 43504; ATCC43504): 53 nM; IC50 (H. pylori SS1; SS1): 110 nM
8 | COCC(C)Nc1ncnc2sc(-c3ccccc3)cc12 (stereo not shown) [Compound 14, N-(1-methoxypropan-2-yl)-6-phenylthieno[2,3-d]pyrimidin-4-amine] | 1260 | 398 | 31600 | fold less potent than compound 10 (H. pylori ATCC 43504; ATCC43504): 29 fold
9 | CC(C)C(CO)Nc1ncnc2sc(-c3ccccc3)cc12 (stereo not shown) [Compound 18, 3-methyl-2-((6-phenylthieno[2,3-d]pyrimidin-4-yl)amino)butan-1-ol] | 3160 | 794 | 50100 | –
10 | CC(O)CNc1ncnc2sc(-c3ccccc3)cc12 (stereo not shown) [Compound 11, 1-((6-phenylthieno[2,3-d]pyrimidin-4-yl)amino)propan-2-ol] | 1000 | 398 | 63100 | fold increase in potency over compound 1 (H. pylori ATCC 43504; ATCC43504): less than 2 fold; fold greater potency than compound 1 (H. pylori SS1): 4 fold
11 | c1ccc(-c2cc3c(NCCc4cccnc4)ncnc3s2)cc1 [Compound 22, 6-phenyl-N-(2-(pyridin-3-yl)ethyl)thieno[2,3-d]pyrimidin-4-amine] | 6310 | 3160 | 100000 | –
12 | CCC(CO)Nc1ncnc2sc(-c3ccccc3)cc12 (stereo not shown) [Compound 16, 2-((6-phenylthieno[2,3-d]pyrimidin-4-yl)amino)butan-1-ol] | 100 | 20 | 39800 | –
13 | COc1ccc([C@H](CO)Nc2ncnc3sc(-c4ccccc4)cc23)cc1 [Compound 26, (R)-2-(4-methoxyphenyl)-2-((6-phenylthieno[2,3-d]pyrimidin-4-yl)amino)ethan-1-ol] | 10 | 6.31 | 15800 | fold increase in potency (H. pylori ATCC 43504; ATCC 43504 (stated for both strains), lead compounds relative to hits): > 69 fold; IC50 (H. pylori ATCC 43504; ATCC43504): 10 nM; IC50 (H. pylori SS1; SS1): 6.8 nM; fold increase in potency (H. pylori SS1; SS1 (stated for both strains), lead compounds relative to hits): > 69 fold; MIC [1]: ≥ 16 µg/mL
14 | Cc1sc2ncnc(N[C@@H](CO)c3ccccc3)c2c1-c1ccccc1 [Compound 39, (R)-2-((6-methyl-5-phenylthieno[2,3-d]pyrimidin-4-yl)amino)-2-phenylethan-1-ol] | 15800 | 7940 | 126000 | –
15 | COc1cccc(CNc2ncnc3sc(-c4ccccc4)cc23)c1OC [Compound 23, N-(2,3-dimethoxybenzyl)-6-phenylthieno[2,3-d]pyrimidin-4-amine] | 1580 | 501 | 25100 | –
16 | c1ccc(-c2cc3c(NCCc4ccncc4)ncnc3s2)cc1 [Compound 21, 6-phenyl-N-(2-(pyridin-4-yl)ethyl)thieno[2,3-d]pyrimidin-4-amine] | 2510 | 1260 | 126000 | –
17 | Cc1c(-c2ccccc2)sc2ncnc(N[C@@H](CO)c3ccccc3)c12 [Compound 38, (R)-2-((5-methyl-6-phenylthieno[2,3-d]pyrimidin-4-yl)amino)-2-phenylethan-1-ol] | 316 | 50.1 | 20000 | –
18 | CCC(O)CNc1ncnc2sc(-c3ccccc3)cc12 (stereo not shown) [Compound 17, 1-((6-phenylthieno[2,3-d]pyrimidin-4-yl)amino)butan-2-ol] | 794 | 251 | 39800 | –
19 | Cc1ccc(CCNc2ncnc3sc(-c4ccccc4)cc23)cc1C [Compound 20, N-(3,4-dimethylphenethyl)-6-phenylthieno[2,3-d]pyrimidin-4-amine] | 79.4 | 501 | < 15800 | –
20 | COc1ccc([C@H](CO)Nc2ncnc3sc(-c4ccccc4)cc23)cc1F [Compound 30, (R)-2-(3-fluoro-4-methoxyphenyl)-2-((6-phenylthieno[2,3-d]pyrimidin-4-yl)amino)ethan-1-ol] | 15.8 | 12.6 | 31600 | MIC [1]: ≥ 16 µg/mL
21 | C[C@@H](CO)Nc1ncnc2sc(-c3ccccc3)cc12 [Compound 12, (S)-2-((6-phenylthieno[2,3-d]pyrimidin-4-yl)amino)propan-1-ol] | 5010 | 2510 | 251000 | –
22 | CN(CCCO)c1ncnc2sc(-c3ccccc3)cc12 [Compound 8, 3-(methyl(6-phenylthieno[2,3-d]pyrimidin-4-yl)amino)propan-1-ol] | 15800 | 6310 | 100000 | –
23 | C[C@H](CO)Nc1ncnc2sc(-c3ccccc3)cc12 [Compound 13, (R)-2-((6-phenylthieno[2,3-d]pyrimidin-4-yl)amino)propan-1-ol] | 158 | 31.6 | 31600 | fold greater potency than compound 1 (H. pylori SS1): 56 fold
24 | CC(CO)Nc1ncnc2sc(-c3ccccc3)cc12 (stereo not shown) [Compound 10, 2-((6-phenylthieno[2,3-d]pyrimidin-4-yl)amino)propan-1-ol] | 39.8 | 79.4 | 100000 | fold increase in potency over compound 1 (H. pylori ATCC 43504; ATCC43504): 37 fold; fold greater potency than compound 1 (H. pylori SS1): 20 fold
25 | COc1ccc(CC(CO)Nc2ncnc3sc(-c4ccccc4)cc23)cc1 (stereo not shown) [Compound 24, 3-(4-methoxyphenyl)-2-((6-phenylthieno[2,3-d]pyrimidin-4-yl)amino)propan-1-ol] | 126 | 251 | 15800 | –
